From ChEMBL document CHEMBL5661968, “Antitumor activity of ZSTK474, a new phosphatidylinositol 3-kinase inhibitor” (J Natl Cancer Inst, 2006)
The source made the active and inactive calls. The calls are words filed in the database; no cut-off is given here.

How the values were obtained:
[1] = system: WiDr; test: Antitumor activity against human WiDr cells xenografted in nude mouse assessed as inhibition of tumor growth at 400 mg/kg, po administered on day 0 to 13 except for day 3 and 10 measured after 14 days; type: functional, organism-based; details: time 14.0 day
In short: (§1)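 Female BALB/c-background nude mice were implanted s.c. with 3 × 3 × 3 mm tumor fragments. At 100–300 mm3 tumor volume (day 0), groups of five were randomized and dosed orally at 400 mg/kg on days 0–13, skipping days 3 and 10. Caliper volume was (L×W2)/2, relative to day 0 (RTV). T/C% on day 14 = 100 × mean treated RTV / mean control RTV.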

[2] = system: SK-OV-3; test: Growth inhibition of human SK-OV-3 cells measured after 48 hrs by sulforhodamine B assay; type: functional
In short: (§2)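 JFCR39 panel lines were grown in RPMI 1640 with 5% FBS, penicillin and streptomycin at 37 °C in 5% CO2. After 48 h of drug exposure, total cellular protein was measured by sulforhodamine B staining. GI50 was calculated by a previously described method.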

[3] = system: PC-3; test: Antitumor activity against human PC-3 cells xenografted in nude mouse assessed as inhibition of tumor growth at 400 mg/kg, po administered on day 0 to 13 except for day 3 and 10 measured after 14 days; type: functional, organism-based; details: time 14.0 day; in short: as §1
[4] = Toxicity in nude mouse xenografted with human PC-3 cells assessed as change in body weight at 400 mg/kg, po administered on day 0 to 13 except for day 3 and 10 measured after 28 days (reference value: 17 %); type: organism-based; details: in vivo, 672 h, time 28 day
[5] = system: SF-539; test: Growth inhibition of human SF-539 cells measured after 48 hrs by sulforhodamine B assay; type: functional; in short: as §2
[6] = Toxicity in nude mouse xenografted with human A549 cells assessed as change in body weight at 400 mg/kg, po administered on day 0 to 13 except for day 3 and 10 measured after 28 days (reference value: 17 %); type: organism-based; details: in vivo, 672 h, time 28 day
[7] = system: MEF; test: Inhibition of PI3K in platelet-derived growth factor induced mouse MEF cells assessed as reduction in membrane ruffling at 1 uM preincubated with compound for 15 mins followed by induction by immunoprecipitation based liquid scintillation spectroscopic analysis; type: cell-based
In short: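 Murine embryonic fibroblasts treated with or without 1 μM compound for 15 min, stimulated with PDGF (10 ng/mL) for 5 min, fixed in 3% formaldehyde 30 min at room temperature, permeabilized with 0.1% Triton X-100, F-actin stained with TRITC-phalloidin (0.1 μg/mL), viewed by fluorescence microscopy.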

[8] = system: MKN-1; test: Growth inhibition of human MKN-1 cells measured after 48 hrs by sulforhodamine B assay; type: functional; in short: as §2
[9] = system: PC-3; test: Growth inhibition of human PC-3 cells measured after 48 hrs by sulforhodamine B assay; type: functional; in short: as §2
[10] = target: Mitogen-activated protein kinase 3 (Homo sapiens) (UniProt P27361); test: Inhibition of ERK1 phosphorylation at Thr-202/Tyr-204 residues in human A549 cells measured after 3 hrs by immunoblotting analysis; details: dose <= 2.0 µM
[11] = target: Mitogen-activated protein kinase 1 (Homo sapiens) (UniProt P28482); test: Inhibition of ERK2 phosphorylation at Thr-202/Tyr-204 residues in human A549 cells measured after 3 hrs by immunoblotting analysis; details: dose <= 2.0 µM
[12] = system: MCF7; test: Growth inhibition of human MCF7 cells measured after 48 hrs by sulforhodamine B assay; type: functional; in short: as §2
[13] = system: OVCAR-3; test: Induction of apoptosis in human OVCAR-3 cells assessed as increase in apoptotic cells at 10 uM measured after 48 hrs by propidium iodide staining based flow cytometric analysis; type: functional, cell-based
In short: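 Cells harvested, washed in ice-cold PBS, fixed in 70% ethanol, washed twice in ice-cold PBS, treated with RNase A (500 μg/mL) at 37 °C for 1 h, stained with propidium iodide (25 μg/mL); DNA content read by flow cytometry.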

Chain of Mitogen-activated protein kinase 1 (Homo sapiens) (P28482 whole entry): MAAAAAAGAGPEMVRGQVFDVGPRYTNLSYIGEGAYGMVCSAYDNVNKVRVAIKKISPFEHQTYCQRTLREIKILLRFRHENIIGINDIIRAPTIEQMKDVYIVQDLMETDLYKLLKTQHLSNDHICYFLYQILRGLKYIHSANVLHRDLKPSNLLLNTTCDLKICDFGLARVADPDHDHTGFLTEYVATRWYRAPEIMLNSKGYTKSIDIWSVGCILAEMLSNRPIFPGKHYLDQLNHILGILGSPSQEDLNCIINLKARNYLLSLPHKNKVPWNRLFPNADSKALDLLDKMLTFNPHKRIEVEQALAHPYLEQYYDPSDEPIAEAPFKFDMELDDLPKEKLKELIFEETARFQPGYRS
Chain of Mitogen-activated protein kinase 3 (Homo sapiens) (P27361 whole entry): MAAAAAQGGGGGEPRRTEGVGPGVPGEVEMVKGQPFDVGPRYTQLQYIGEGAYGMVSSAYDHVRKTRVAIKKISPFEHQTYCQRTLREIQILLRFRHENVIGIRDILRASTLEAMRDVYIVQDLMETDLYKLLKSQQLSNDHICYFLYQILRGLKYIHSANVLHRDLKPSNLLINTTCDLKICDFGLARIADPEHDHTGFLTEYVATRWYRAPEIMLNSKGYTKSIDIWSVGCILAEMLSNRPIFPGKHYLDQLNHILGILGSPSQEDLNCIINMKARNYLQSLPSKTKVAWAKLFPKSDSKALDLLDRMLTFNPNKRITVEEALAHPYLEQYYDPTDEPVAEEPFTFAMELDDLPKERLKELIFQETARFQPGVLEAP

## FC(F)c1nc2ccccc2n1-c1nc(N2CCOCC2)nc(N2CCOCC2)n1 [ZSTK-474]
[1]
  Activity: Active
[2]
  GI50: 331 nM
[3]
  Activity: Active
[4]
  Activity: 17%
[5]
  GI50: 347 nM
[6]
  Activity: 0%
[7]
  inhibition: Active
[8]
  GI50: 224 nM
[9]
  GI50: 38 nM
[10]
  inhibition: inactive
[11]
  inhibition: inactive
[12]
  GI50: 45.7 nM
[13]
  Activity: Active
